Measurements collected from several papers.
Effect on: metabolic stability
Species: human
Medium: liver microsomes

| Structure (SMILES) | concentration | time | pH | compound remaining [%] |
| --- | --- | --- | --- | --- |
| Cc1cn(-c2ccc(-c3csc(Nc4c5c(nn4C)CCCC5)n3)cc2)cn1 | 1 µM | 30 min | – | 55 |
| O=C(CCCO)N1N=C(c2c(-c3ccc(Cl)cc3)c3ccccc3[nH]c2=O)CC1c1ccc(Cl)cc1 (centres unmarked) | 1 µM | 20 min | pH 7.4 | 31 |
| Nc1nc(-c2cccc(NC(=O)Nc3cccc(-c4c[nH]c(N)n4)c3)c2)c[nH]1 | 5 µM | 1 h | pH 7.4 | > 80 |
| CC[C@H](NC(=O)[C@H](CS(=O)(=O)CC1CC1)N[C@@H](c1ccc(F)cc1)C(F)(F)F)C(=O)C(=O)NC1CC1 | – | 1 h | – | 93 |
| CC(C)NCC(O)COc1cccc2ccccc12 (centres unmarked) | 1 µM | 30 min | – | 63 |
| O=C(Nc1ccc(S(=O)(=O)N2CCC(Cl)CC2)cc1)c1ccc([N+](=O)[O-])o1 | 1 µM | 1 h | pH 7.4 | 0.49 |
| Nc1nc(-c2ccc(NC(=O)Nc3cccc(-c4c[nH]c(N)n4)c3F)cc2F)c[nH]1 | 5 µM | 1 h | pH 7.4 | > 80 |
| CS(=O)(=O)c1ccc(-c2cnc(N)c(-c3ccc(C(F)(F)F)nc3)c2)cc1 | 1 µM | 30 min | – | 92 |
